Shown are actives, neighbours in structure and some others; about 1.8% of the full set was active somewhere.
CHRM4 agonist: CHRM4 agonism in calcium assay. activation, % at 3 µM. P08173. CHO-K1 hM4/Gqi5, Fluo-8 calcium fluorescence; vehicle 0%, full acetylcholine response 100%. hit rate 0.14% among 360,000;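 active = activation above the run mean over all test wells plus 3 SD, cut at about 32% in these data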;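 also: peak over basal fluorescence ratio per well then scaled between controls; 0% = DMSO wells and 100% = acetylcholine at EC100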
M5 ag: agonists of human muscarinic M5 receptor (CHRM5). P08912. CHO-K1 hM5 cells, Fluo-8 calcium fluorescence; 0% DMSO wells, 100% maximal acetylcholine response. activation, % at 3 µM. hit rate 0.19% among 360,000. AID 624037;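 active = activation above the run's mean over test compounds plus 3 SD, cut at about 23% in these data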;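 also: signal is peak over basal fluorescence ratio across the kinetic read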
Target sequence (P08912 whole entry, looked up): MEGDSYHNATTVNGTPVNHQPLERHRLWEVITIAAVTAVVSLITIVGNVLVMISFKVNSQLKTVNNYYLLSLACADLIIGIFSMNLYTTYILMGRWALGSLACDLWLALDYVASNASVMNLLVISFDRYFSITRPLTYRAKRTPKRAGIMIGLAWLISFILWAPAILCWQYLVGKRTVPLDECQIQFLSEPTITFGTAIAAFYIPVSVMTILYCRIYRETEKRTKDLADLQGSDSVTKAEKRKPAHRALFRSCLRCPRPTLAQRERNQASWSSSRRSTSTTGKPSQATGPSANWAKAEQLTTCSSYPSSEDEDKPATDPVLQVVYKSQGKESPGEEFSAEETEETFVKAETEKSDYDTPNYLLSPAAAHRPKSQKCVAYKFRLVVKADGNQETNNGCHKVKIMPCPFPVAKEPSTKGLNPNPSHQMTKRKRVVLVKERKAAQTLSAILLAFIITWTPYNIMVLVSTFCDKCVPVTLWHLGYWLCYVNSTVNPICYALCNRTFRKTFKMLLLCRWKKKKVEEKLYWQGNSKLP
CHRM5 antagonist: antagonists of human muscarinic M5 receptor (CHRM5); P08912; CHO-hM5 cells, Fluo-8 calcium fluorescence, ACh EC80; inhibition, % at 3 µM; hit rate 0.59% among 360,000;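 active = inhibition above a per-plate cutoff, the mean of that plate's test compounds plus 3 SD, cut at about 27% in these data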;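 also: 0% = acetylcholine EC80 with DMSO and 100% = DMSO without agonist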
M5 PAM: potentiates acetylcholine response at human M5 receptor. CHO-K1 hM5, Fluo-8 calcium, ACh EC20 PAM; 0% = ACh EC20, 100% = ACh EC100. AID 624038. hit rate 0.3% among 360,000. activation, % at 3 µM. P08912;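 active = activation above the run cutoff, the mean activation of all test compounds plus 3 SD, cut at about 18% in these data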
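System: CHO-K1 hM5 cells. Reagent: acetylcholine, EC20 level. Compound dosing: single dose, 3 µM nominal final test concentration. Timing: Post-acetylcholine fluorescence recording 140 s. Detection: Fluo-8 calcium fluorescence. Read-out: % activation, ACh-normalized. Benchmarks: ACh EC20 and EC100 wells. Repeats: singlicate, one well per test compound.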
CHRM4 antagonist: antagonists of human muscarinic M4 receptor (CHRM4); hit rate 0.73% among 360,000; AID 624125; inhibition, % at 3 µM; CHO-hM4 cells, ACh EC80, Fluo-8 calcium fluorescence; P08173;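 active = inhibition above its plate's cutoff, the mean inhibition of sample wells plus 3 SD, cut at about 27% in these data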;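 also: 0% = acetylcholine EC80 with DMSO and 100% = DMSO without agonist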
M4 PAM: positive allosteric modulators of human muscarinic M4 receptor | CHO-K1 hM4/Gqi5, Fluo-8 calcium fluorescence, ACh EC20; 0% = ACh EC20, 100% = maximal ACh | hit rate 0.4% among 360,000 | P08173 | activation, % at 3 µM;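 active = activation above its plate's cutoff, the mean activation of sample wells plus 3 SD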
Numbers without * were called inactive.

SMILES | CHRM4 agonist | M5 ag | CHRM5 antagonist | M5 PAM | CHRM4 antagonist | M4 PAM
CCNc1nc(NC(C)(C)C)nc(N2CCCCC2)n1 | 2 | -10 | 61* | -22 | 45* | -21
C[C@H]1[C@H](NC(=O)C(=NOC(C)(C)C(=O)O)c2csc(N)n2)C(=O)N1S(=O)(=O)O | 0 | 0 | 4 | -3 | 3 | -7
O=C(NNC1CC(=O)N(c2ccc(Br)cc2)C1=O)c1cccs1 (stereo not given) | 2 | 3 | -6 | 4 | 30* | 16
C[C@@H]1CCCCO[C@@H](CN(C)S(=O)(=O)c2ccccc2)[C@@H](C)CN([C@H](C)CO)C(=O)c2cc(N(C)C)ccc2O1 | 0 | -1 | 1 | 1 | -7 | 5
O=C(c1ccncc1)c1ccc(Br)cc1 | 0 | 2 | -7 | 0 | 9 | 35*
O=S(=O)(NCc1cccs1)c1ccccc1Cl | 0 | 0 | 15 | -7 | 8 | 0
CC(=O)c1c(N2CCCCC2)nc(=S)n(Cc2ccccc2)c1C | 1 | -6 | -1 | -1 | 7 | -10
CC(C)c1ccc(/C=C/C(=O)NC(=S)Nc2ccc(CN3CCOCC3)cc2)cc1 | 3 | -8 | 41* | -18 | 14 | -14
CC(=O)OCCN(C)c1cc(SC(C)C)c2nonc2c1[N+](=O)[O-] | 2 | 0 | 10 | -3 | -3 | -3
COc1ccc2c(n1)Sc1nc3ccccc3nc1N2 | 54* | 31* | 23 | -6 | 1 | -3
CC(Sc1ncccn1)C(=O)N1CCc2ccccc21 (stereo not given) | 0 | -5 | 4 | 5 | -6 | 6
CC(C)(C)c1ccc(C(=O)NC(=S)NCc2cccnc2)cc1 | 2 | -9 | -2 | -19 | -17 | -8
CCCCCCn1c(=O)[nH]c2nc3cc(N)c(C)cc3nc2c1=O | 37* | 104* | 37* | -24 | 26 | -14
Cc1ccc(-c2cc(Cc3ccccc3)c(=O)[nH]n2)cc1 | -2 | 2 | -7 | -2 | -5 | -3
O=C(NC1(C(=O)O)CCCC1)c1ccccc1 | 1 | 0 | 13 | -2 | -8 | 16*
Cc1ccc(C(=O)Nc2nc(-c3ccccn3)cs2)cc1S(=O)(=O)N1CCOCC1 | 19 | 2 | 19 | -10 | -8 | -6
O=C(NCC1COc2ccccc2O1)c1cccc(S(=O)(=O)NCc2ccccc2)c1 (stereo not given) | 10 | 3 | 7 | -5 | -5 | -6
COc1ccc(C(=O)NCC(=O)N/N=C/c2cn[nH]c2-c2ccccc2)cc1 | 1 | -3 | 3 | -2 | -7 | 1
S=C(c1ccccc1)N1CCCc2ccccc21 | -3 | -5 | -10 | 6 | -12 | 38*
CCOC(=O)N1CCN(CC(=O)N2c3ccccc3CC2C)CC1 (stereo not given) | 1 | 1 | 1 | 1 | 31* | -1
C=CCSc1nnc(NC(=O)CN2C(=O)NC3(CCCC3)C2=O)s1 | 0 | -6 | 8 | 1 | -17 | 18*
Clc1cccc(CNc2ccn3nc(-c4ccccc4)cc3n2)c1 | 5 | 1 | -6 | 11 | -4 | 16*
CN1CCN(C2=Cc3ccccc3Sc3cc(F)c(Cl)cc32)CC1 | 4 | -12 | 15 | -29 | 29* | -19
CCc1cccc2c(C(=O)CSc3nnc(C4CC4)o3)c[nH]c12 | 3 | 0 | 0 | -1 | -1 | 4
O=C(c1ccc(Cl)cc1)C1CCCN(Cc2cnn(-c3ccccc3)c2)C1 (stereo not given) | 10 | -14 | 9 | -17 | -7 | -13
SMILES | CHRM4 agonist | M5 ag | CHRM5 antagonist | M5 PAM | CHRM4 antagonist | M4 PAM
COc1ccccc1Cc1c(C2CCCCC2)nc2c3ccccc3ccn12 | -1 | -3 | 1 | 18* | -3 | 1
c1ccc(Nc2ccc3c4c(cccc24)CC3)cc1 | 27 | 27* | 37* | -10 | 33* | -19
CCS(=O)(=O)N1CCN(c2ncnc3sc(C)c(C)c23)CC1 | 8 | 0 | 6 | 9 | -9 | 21*
CCC1CCCCN1C(=S)NC(=O)c1cccs1 (stereo not given) | 0 | -1 | 1 | 6 | 8 | -1
O=S(=O)(c1cc(Cl)ccc1Cl)N1CC2CCCN2c2ccc(C(F)(F)F)cc21 (stereo not given) | -1 | -5 | 3 | -10 | 45* | -24
CCn1cc(CNC(=O)C2CCC(=O)N(Cc3ccccc3F)C2)cn1 (stereo not given) | 2 | -4 | 8 | -4 | -18 | 5
O=C(NCc1cccnc1)NC1(C(F)(F)F)Oc2ccccc2O1 | 0 | -7 | -15 | 40* | -3 | -1
COc1cccc(NC(=O)Nc2ccc3nsnc3c2)c1 | 21 | 5 | 54* | -16 | 9 | -12
CCCCCCCCCCOC(=O)Cn1c(COc2ccccc2C)[n+](C)c2ccccc21 | 28 | -27 | 53* | -33 | 92* | -18
Cc1ccc(S(=O)(=O)N2CCC(N3CCN(C)CC3)CC2)cc1Cl | -1 | -8 | 25 | -13 | 28* | -20
O=C(Nc1ccc(Cl)c(Cl)c1)C1CCN(C(=O)c2ccco2)CC1 | 13 | 6 | 8 | -9 | 3 | -3
CCN(c1ccc(C)cc1)S(=O)(=O)c1nnc(NC(=O)c2ccco2)s1 | 3 | -4 | -1 | -5 | -44 | 20*
COc1ccc(CCN(C)C(=O)CN2C(=O)NC3(CCCc4ccccc43)C2=O)cc1OC (stereo not given) | 2 | 0 | 2 | -7 | -29 | 27*
CC(C)(O)C#Cc1ccc(CN2CCN(C3CCCCC3)C(CCO)C2)s1 (stereo not given) | 0 | -8 | -2 | 4 | 27* | -22
c1ccc(CN2CCC(Nc3ncnc4sccc34)CC2)cc1 | 0 | -1 | 12 | -1 | 2 | 1
COc1cccc(NC(=O)c2ccc(N3C(=O)C4CCC(C)CC4C3=O)cc2)c1 (stereo not given) | 19 | -1 | 29* | -13 | -20 | -4
COc1ccc([N+](=O)[O-])cc1NC1CCN(C(=O)c2cccs2)CC1 | 3 | 0 | 3 | 5 | -3 | 18*
COC(=O)c1ccc(CNC(=O)CCNC(=O)c2ccco2)cc1 | 0 | 2 | 2 | 3 | 6 | 5
COC(=O)c1csc(-c2ccc(CO)o2)n1 | 0 | 3 | -1 | 3 | 0 | 10
Cc1nnc(SCc2c(Cl)cccc2[N+](=O)[O-])s1 | 2 | 8 | 2 | 20* | -5 | 13
